According to ChEMBL document CHEMBL2375255, “New quinazoline derivatives for telomeric G-quadruplex DNA: effects of an added phenyl group on quadruplex binding ability” (Eur J Med Chem, 2013):
The source made the active and inactive calls. The calls are words filed in the database; no cut-off is given here.

Species: Homo sapiens
Assay: Binding affinity to human telomeric G-quadruplex 5'-d(GGG[TTAGGG]3)-3' DNA assessed as induction of conformation conversion from antiparallel to parallel type at 25 uM after 5 mins by circular dichroism spectroscopic analysis

Q: Which Activity does the source give for `CN(C)CCCNc1nc(-c2ccccc2NC(=O)c2ccc(NC(=O)CCN3CCCC3)cc2)nc2ccccc12` here?
A: The Activity was “Active”.

Q: For `CCN(CC)CCC(=O)Nc1ccccc1-c1nc(NCCCN(C)C)c2ccccc2n1`, which Activity is on record?
A: Its Activity is “Active”.

Q: With `CN(C)CCCNc1nc(-c2ccccc2NC(=O)c2ccc(NC(=O)CCN3CCOCC3)cc2)nc2ccccc12` as the compound, how does the Activity read?
A: Its Activity is “Active”.

Q: For `CN(C)CCCNc1nc(-c2ccccc2NC(=O)c2ccc(NC(=O)CN3CCOCC3)cc2)nc2ccccc12`, which Activity is on record?
A: The Activity was “Active”.

Q: Which Activity does the source give for `CN(C)CCCNc1nc(-c2ccccc2NC(=O)CCN2CCOCC2)nc2ccccc12` here?
A: The Activity was “inactive”.

Q: For `CCN(CC)CC(=O)Nc1ccccc1-c1nc(NCCCN(C)C)c2ccccc2n1`, which Activity is on record?
A: Its Activity is “Active”.

Q: Which Activity does the source give for `CN(C)CCCNc1nc(-c2ccccc2NC(=O)CCN2CCCC2)nc2ccccc12` here?
A: The Activity was “Active”.

Q: With `CN(C)CCCNc1nc(-c2ccc(Cl)cc2NC(=O)c2ccc(NC(=O)CCN3CCOCC3)cc2)nc2ccccc12` as the compound, how does the Activity read?
A: The Activity was “Active”.

Q: For `CN(C)CCCNCCC(=O)Nc1ccc(C(=O)Nc2ccccc2-c2nc(NCCCN(C)C)c3ccccc3n2)cc1`, which Activity is on record?
A: The Activity was “Active”.

Q: Which Activity does the source give for `CCN(CC)CCC(=O)Nc1ccc(C(=O)Nc2ccccc2-c2nc(NCCCN(C)C)c3ccccc3n2)cc1` here?
A: Its Activity is “Active”.

Q: For `CCN(CC)CCC(=O)Nc1ccc(C(=O)Nc2cc(Cl)ccc2-c2nc(NCCCN(C)C)c3ccccc3n2)cc1`, which Activity is on record?
A: The Activity was “Active”.

Q: For `CN(C)CCCNc1c2ccccc2nc2c1[nH]c1ccccc12`, which Activity is on record?
A: The Activity was “inactive”.

Q: For `CN(C)CCCNc1nc(-c2ccccc2NC(=O)CN2CCCC2)nc2ccccc12`, which Activity is on record?
A: Its Activity is “Active”.

Molecular target: Telomerase reverse transcriptase (Homo sapiens, UniProt O14746)
Assay: Inhibition of telomerase in human HL60 cell extract by TRAP-LIG assay
Parameters: species or system HL-60
How it was run: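 TRAP-LIG: compounds added to telomerase reaction mix containing HL60 cell extract. Ligand removed after enzyme incubation, before amplification. Purified extended products PCR-amplified for 35 cycles (94 °C 30 s, 61 °C 1 min, 72 °C 1 min). IC50 determined.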

Sequence of Telomerase reverse transcriptase (O14746 whole entry): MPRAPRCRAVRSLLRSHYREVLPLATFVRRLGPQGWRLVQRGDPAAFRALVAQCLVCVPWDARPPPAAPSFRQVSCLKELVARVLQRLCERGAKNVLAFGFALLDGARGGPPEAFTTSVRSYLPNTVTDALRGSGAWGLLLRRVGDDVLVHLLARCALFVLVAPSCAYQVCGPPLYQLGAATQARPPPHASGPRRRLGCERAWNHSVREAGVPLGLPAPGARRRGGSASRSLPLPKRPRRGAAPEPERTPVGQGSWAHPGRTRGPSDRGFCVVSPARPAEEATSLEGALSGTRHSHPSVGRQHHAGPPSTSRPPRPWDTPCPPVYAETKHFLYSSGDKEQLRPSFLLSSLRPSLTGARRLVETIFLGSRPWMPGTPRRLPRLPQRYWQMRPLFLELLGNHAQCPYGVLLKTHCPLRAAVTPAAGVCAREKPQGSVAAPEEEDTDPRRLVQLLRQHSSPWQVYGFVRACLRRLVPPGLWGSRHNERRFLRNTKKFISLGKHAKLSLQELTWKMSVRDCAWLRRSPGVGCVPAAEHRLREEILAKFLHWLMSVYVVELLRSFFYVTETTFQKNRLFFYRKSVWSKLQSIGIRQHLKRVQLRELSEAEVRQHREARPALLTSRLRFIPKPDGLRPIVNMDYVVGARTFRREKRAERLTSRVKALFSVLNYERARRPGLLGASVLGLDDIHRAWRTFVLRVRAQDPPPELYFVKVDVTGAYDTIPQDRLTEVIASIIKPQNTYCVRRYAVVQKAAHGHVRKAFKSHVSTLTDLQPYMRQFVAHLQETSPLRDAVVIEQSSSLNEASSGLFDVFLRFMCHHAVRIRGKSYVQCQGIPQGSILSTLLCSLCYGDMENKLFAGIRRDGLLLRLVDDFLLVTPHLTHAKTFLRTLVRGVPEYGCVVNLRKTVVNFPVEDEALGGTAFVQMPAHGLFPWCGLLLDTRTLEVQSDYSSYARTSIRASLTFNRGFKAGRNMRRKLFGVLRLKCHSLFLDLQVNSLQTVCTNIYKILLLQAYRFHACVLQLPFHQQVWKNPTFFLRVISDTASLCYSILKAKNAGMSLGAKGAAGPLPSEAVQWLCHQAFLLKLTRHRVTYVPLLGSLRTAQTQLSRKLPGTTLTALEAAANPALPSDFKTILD

Q: For `CN(C)CCCNCCC(=O)Nc1ccc(C(=O)Nc2ccccc2-c2nc(NCCCN(C)C)c3ccccc3n2)cc1`, which IC50 is on record?
A: Its IC50 is 30.9 µM.

Molecular target: not listed separately
Assay: Binding affinity to biotinylated duplex DNA (unknown origin) by surface plasmon resonance analysis
How it was run: (§1)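 SPR with a Neutravidin-coated sensor chip. Biotinylated duplex DNA and biotinylated HTG21 were folded in running buffer (50 mM Tris-HCl, 100 mM KCl, pH 7.4, 0.005% Tween20) and immobilized. A range of ligand concentrations was injected simultaneously over G-quadruplex, duplex and blank reference channels. Binding plots from sensorgrams gave equilibrium constants (KD).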

Q: For `CCN(CC)CCC(=O)Nc1ccc(C(=O)Nc2ccccc2-c2nc(NCCCN(C)C)c3ccccc3n2)cc1`, which Kd is on record?
A: Its Kd is 22 µM.

Q: Which Kd does the source give for `CN(C)CCCNc1c2ccccc2nc2c1[nH]c1ccccc12` here?
A: Its Kd is 5.02 µM.

Species: Homo sapiens
Assay: Binding affinity to human telomeric G-quadruplex 5'-d(GGG[TTAGGG]3)-3' DNA assessed as change in melting temperature at 25 uM measured at 265 nM wavelength by circular dichroism spectroscopic analysis
How it was run: (§2)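 HTG21 in 10 mM Tris-HCl, pH 7.4, 60 mM KCl. CD melting profiles were read at 265 nm and at 290 nm, and ΔTm was determined from them.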

Q: Which ΔTm does the source give for `CN(C)CCCNc1nc(-c2ccccc2NC(=O)c2ccc(NC(=O)CCN3CCCC3)cc2)nc2ccccc12` here?
A: The ΔTm was 18.7 °C.

Q: Which ΔTm does the source give for `CCN(CC)CCC(=O)Nc1ccccc1-c1nc(NCCCN(C)C)c2ccccc2n1` here?
A: The ΔTm was 8.2 °C.

Q: Which ΔTm does the source give for `CN(C)CCCNc1nc(-c2ccccc2NC(=O)c2ccc(NC(=O)CCN3CCOCC3)cc2)nc2ccccc12` here?
A: Its ΔTm is 15.3 °C.

Q: For `CN(C)CCCNc1nc(-c2ccccc2NC(=O)c2ccc(NC(=O)CN3CCOCC3)cc2)nc2ccccc12`, which ΔTm is on record?
A: Its ΔTm is 11.9 °C.

Q: For `CN(C)CCCNc1nc(-c2ccccc2NC(=O)CCN2CCOCC2)nc2ccccc12`, which ΔTm is on record?
A: The ΔTm was 4.3 °C.

Q: Which ΔTm does the source give for `CCN(CC)CC(=O)Nc1ccccc1-c1nc(NCCCN(C)C)c2ccccc2n1` here?
A: The ΔTm was 2.1 °C.

Q: Which ΔTm does the source give for `CN(C)CCCNc1nc(-c2ccccc2NC(=O)CCN2CCCC2)nc2ccccc12` here?
A: The ΔTm was 8.7 °C.

Q: With `CN(C)CCCNc1nc(-c2ccc(Cl)cc2NC(=O)c2ccc(NC(=O)CCN3CCOCC3)cc2)nc2ccccc12` as the compound, how does the ΔTm read?
A: The ΔTm was 21.6 °C.

Q: With `CN(C)CCCNCCC(=O)Nc1ccc(C(=O)Nc2ccccc2-c2nc(NCCCN(C)C)c3ccccc3n2)cc1` as the compound, how does the ΔTm read?
A: Its ΔTm is over 28 °C.

Q: Which ΔTm does the source give for `CCN(CC)CCC(=O)Nc1ccc(C(=O)Nc2ccccc2-c2nc(NCCCN(C)C)c3ccccc3n2)cc1` here?
A: Its ΔTm is 19.6 °C.

Q: For `CCN(CC)CCC(=O)Nc1ccc(C(=O)Nc2cc(Cl)ccc2-c2nc(NCCCN(C)C)c3ccccc3n2)cc1`, which ΔTm is on record?
A: Its ΔTm is 21.9 °C.

Q: Which ΔTm does the source give for `CN(C)CCCNc1c2ccccc2nc2c1[nH]c1ccccc12` here?
A: Its ΔTm is 11.2 °C.

Q: Which ΔTm does the source give for `CN(C)CCCNc1nc(-c2ccccc2NC(=O)CN2CCCC2)nc2ccccc12` here?
A: The ΔTm was 7.3 °C.

Species: Homo sapiens
Assay: Binding affinity to human telomeric G-quadruplex 5'-d(GGG[TTAGGG]3)-3' DNA assessed as change in melting temperature at 25 uM measured at 290 nM wavelength by circular dichroism spectroscopic analysis
How it was run: as §2

Q: Which ΔTm does the source give for `CN(C)CCCNc1nc(-c2ccccc2NC(=O)c2ccc(NC(=O)CCN3CCCC3)cc2)nc2ccccc12` here?
A: The ΔTm was 4.6 °C.

Q: For `CCN(CC)CCC(=O)Nc1ccccc1-c1nc(NCCCN(C)C)c2ccccc2n1`, which ΔTm is on record?
A: The ΔTm was 2.5 °C.

Q: Which ΔTm does the source give for `CN(C)CCCNc1nc(-c2ccccc2NC(=O)c2ccc(NC(=O)CCN3CCOCC3)cc2)nc2ccccc12` here?
A: The ΔTm was 8.2 °C.

Q: Which ΔTm does the source give for `CN(C)CCCNc1nc(-c2ccccc2NC(=O)c2ccc(NC(=O)CN3CCOCC3)cc2)nc2ccccc12` here?
A: Its ΔTm is 4.7 °C.

Q: For `CN(C)CCCNc1nc(-c2ccccc2NC(=O)CCN2CCOCC2)nc2ccccc12`, which ΔTm is on record?
A: The ΔTm was 0.9 °C.

Q: Which ΔTm does the source give for `CCN(CC)CC(=O)Nc1ccccc1-c1nc(NCCCN(C)C)c2ccccc2n1` here?
A: The ΔTm was 0.7 °C.

Q: With `CN(C)CCCNc1nc(-c2ccccc2NC(=O)CCN2CCCC2)nc2ccccc12` as the compound, how does the ΔTm read?
A: The ΔTm was 3.6 °C.

Q: Which ΔTm does the source give for `CN(C)CCCNc1nc(-c2ccc(Cl)cc2NC(=O)c2ccc(NC(=O)CCN3CCOCC3)cc2)nc2ccccc12` here?
A: The ΔTm was 4.7 °C.

Q: For `CCN(CC)CCC(=O)Nc1ccc(C(=O)Nc2ccccc2-c2nc(NCCCN(C)C)c3ccccc3n2)cc1`, which ΔTm is on record?
A: Its ΔTm is 5.4 °C.

Q: With `CCN(CC)CCC(=O)Nc1ccc(C(=O)Nc2cc(Cl)ccc2-c2nc(NCCCN(C)C)c3ccccc3n2)cc1` as the compound, how does the ΔTm read?
A: Its ΔTm is 2.8 °C.

Q: Which ΔTm does the source give for `CN(C)CCCNc1c2ccccc2nc2c1[nH]c1ccccc12` here?
A: The ΔTm was 8 °C.

Q: Which ΔTm does the source give for `CN(C)CCCNc1nc(-c2ccccc2NC(=O)CN2CCCC2)nc2ccccc12` here?
A: Its ΔTm is 2.6 °C.

Molecular target: not listed separately
Assay: Binding affinity to human biotinylated telomeric G-quadruplex 5'-d(GGG[TTAGGG]3)-3' DNA by surface plasmon resonance analysis
How it was run: as §1

Q: With `CN(C)CCCNc1nc(-c2ccc(Cl)cc2NC(=O)c2ccc(NC(=O)CCN3CCOCC3)cc2)nc2ccccc12` as the compound, how does the Kd read?
A: Its Kd is 3.06 µM.

Q: Which Kd does the source give for `CN(C)CCCNCCC(=O)Nc1ccc(C(=O)Nc2ccccc2-c2nc(NCCCN(C)C)c3ccccc3n2)cc1` here?
A: Its Kd is 1.11 µM.

Q: For `CCN(CC)CCC(=O)Nc1ccc(C(=O)Nc2ccccc2-c2nc(NCCCN(C)C)c3ccccc3n2)cc1`, which Kd is on record?
A: Its Kd is 1.61 µM.

Q: Which Kd does the source give for `CCN(CC)CCC(=O)Nc1ccc(C(=O)Nc2cc(Cl)ccc2-c2nc(NCCCN(C)C)c3ccccc3n2)cc1` here?
A: The Kd was 0.302 µM.

Q: With `CN(C)CCCNc1c2ccccc2nc2c1[nH]c1ccccc12` as the compound, how does the Kd read?
A: The Kd was 28 µM.

Test system: not listed separately
Assay: Binding affinity to biotinylated duplex DNA (unknown origin) up to by surface plasmon resonance analysis
How it was run: as §1

Q: With `CN(C)CCCNc1nc(-c2ccc(Cl)cc2NC(=O)c2ccc(NC(=O)CCN3CCOCC3)cc2)nc2ccccc12` as the compound, how does the Activity read?
A: The Activity was “inactive”.

Q: Which Activity does the source give for `CN(C)CCCNCCC(=O)Nc1ccc(C(=O)Nc2ccccc2-c2nc(NCCCN(C)C)c3ccccc3n2)cc1` here?
A: The Activity was “inactive”.

Q: For `CCN(CC)CCC(=O)Nc1ccc(C(=O)Nc2cc(Cl)ccc2-c2nc(NCCCN(C)C)c3ccccc3n2)cc1`, which Activity is on record?
A: Its Activity is “inactive”.
